We go through 51 compounds from ChEMBL document CHEMBL1136744, “Synthesis and activity of substituted 2-phenylquinolin-4-amines, antagonists of immunostimulatory CpG-oligodeoxynucleotides” (J Med Chem, 2003).

The nature of this test: Ability to reverse action of CpG-ODN on WEHI 231 murine B-cell lymphoma cells. It counts as functional, cell-based, Mus musculus. The method in brief: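 WEHI 231 murine B-lymphoma cells at 2 × 10⁵ per mL; anti-surface IgM (10 μg/mL) kills them, and CpG-ODN 1760 (6 µg/mL) reverses this. Compounds were added in triplicate at 3-fold dilutions, with or without anti-IgM. Cells were incubated 16 h at 37 °C, then pulsed with 0.5 μCi ³H-thymidine for 4 h. The concentration halving the CpG-ODN effect was read graphically from log dose-response plots. Quinacrine served as internal control.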
As for `Cc1cccc(-c2cc(NCCC3CCCN3C)c3ccccc3n2)c1` (stereo unspecified), the “Log 1/EC50” value came out at 7.85.

Take `CN(C)CCNc1cc(-c2ccc(CN3CCN(C)CC3)cc2)nc2ccccc12`: the “Log 1/EC50” value stood at 8.15.

In the case of `CN1CCN(Cc2cccc(-c3cc(NCCCn4ccnc4)c4ccccc4n3)c2)CC1`, the “Log 1/EC50” value was 6.92.

Take `Cc1ccc(-c2cc(NCCCCCO)c3ccccc3n2)cc1`: the “Log 1/EC50” value came to 5.74.

Consider `CN(C)CCCNc1cc(-c2ccc(N3CCN(C)CC3)cc2)nc2ccccc12`, for which the “Log 1/EC50” value came to 9.

With `CCN1CCCC1CNc1cc(-c2ccc(F)cc2)nc2ccccc12` (stereo unspecified), the “Log 1/EC50” value was determined as 7.77.

On to `Cc1cccc(-c2cc(NCCCN3CCOCC3)c3ccccc3n2)c1`, for which the “Log 1/EC50” value was determined as 7.3.

With `Cc1cccc(-c2cc(NCCN(C)C)c3ccccc3n2)c1`, the “Log 1/EC50” value is 7.74.

For `CCN1CCCC1CNc1cc(-c2ccc(C)cc2)nc2ccccc12` (stereo unspecified), the “Log 1/EC50” value was 7.66.

Consider `CN1CCN(CCNc2cc(-c3ccc(F)cc3)nc3ccccc23)CC1`, for which the “Log 1/EC50” value was determined as 7.73.

For the compound `Fc1ccc(-c2cc(NCCCN3CCOCC3)c3ccccc3n2)cc1`, the “Log 1/EC50” value stood at 7.17.

In the case of `Fc1ccc(-c2cc(NCCCCN3CCCC3)c3ccccc3n2)cc1`, the “Log 1/EC50” value is listed as 7.68.

Consider `Fc1ccc(-c2cc(NCCN3CCCC3)c3ccccc3n2)cc1`, for which the “Log 1/EC50” value turned out to be 7.62.

Take `CN1CCN(c2ccc(-c3cc(NCCCN4CCOCC4)c4ccccc4n3)cc2)CC1`: the “Log 1/EC50” value was 8.66.

For `NCCCCCNc1cc(-c2ccc(F)cc2)nc2ccccc12`, the “Log 1/EC50” value came out at 7.81.

Turning to `CN1CCN(CCCNc2cc(-c3ccc(CN4CCN(C)CC4)cc3)nc3ccccc23)CC1`, the “Log 1/EC50” value is 8.17.

As to `Cc1ccc(-c2cc(NCCN(C)C)c3ccccc3n2)cc1`, the “Log 1/EC50” value is given as 7.91.

As for `CN1CCCC1CCNc1cc(-c2ccc(F)cc2)nc2ccccc12` (stereo unspecified), the “Log 1/EC50” value was determined as 7.88.

With `CN1CCN(c2ccc(-c3cc(NCCC4CCCN4C)c4ccccc4n3)cc2)CC1` (stereo unspecified), the “Log 1/EC50” value is reported as 8.7.

For the compound `Cc1cccc(-c2cc(NCCCN3CCN(C)CC3)c3ccccc3n2)c1`, the “Log 1/EC50” value is reported as 7.56.

As to `CN(C)CCNc1cc(-c2ccc(N3CCCCC3)cc2)nc2ccccc12`, the “Log 1/EC50” value was found to be 8.27.

`CN(C)CCCNc1cc(-c2ccc(N3CCCCC3)cc2)nc2ccccc12`: the “Log 1/EC50” value was 7.8.

For the compound `Cc1cccc(-c2cc(OCCN(C)C)c3ccccc3n2)c1`, the “Log 1/EC50” value amounted to 5.51.

Regarding `Cc1ccc(-c2cc(Nc3ccc(O)c(CN4CCN(C)CC4)c3)c3ccccc3n2)cc1`, the “Log 1/EC50” value was found to be 7.88.

As to `CN1CCN(CCNc2cc(-c3ccc(N4CCN(C)CC4)cc3)nc3ccccc23)CC1`, the “Log 1/EC50” value is given as 8.82.

Take `Cc1ccc(-c2cc(OCCN(C)C)c3ccccc3n2)cc1`: the “Log 1/EC50” value is reported as 5.88.

Consider `CN(C)CCCCNc1cc(-c2ccc(N3CCCCC3)cc2)nc2ccccc12`, for which the “Log 1/EC50” value came out at 7.33.

As for `Cc1cccc(-c2cc(NCCCn3ccnc3)c3ccccc3n2)c1`, the “Log 1/EC50” value was 6.71.

Turning to `Cc1ccc(-c2cc(NCCCN(C)C)c3ccccc3n2)cc1`, the “Log 1/EC50” value was 7.94.

On to `Cc1cccc(-c2cc(NCCCN(C)C)c3ccccc3n2)c1`, for which the “Log 1/EC50” value turned out to be 7.88.

As to `CN1CCN(Cc2cccc(-c3cc(NCCC4CCCN4C)c4ccccc4n3)c2)CC1` (stereo unspecified), the “Log 1/EC50” value worked out at 8.11.

For `CCN(CC)CCNc1cc(-c2cccc(C)c2)nc2ccccc12`, the “Log 1/EC50” value worked out at 7.65.

Take `CN1CCN(Cc2cc(Nc3cc(-c4ccc(N5CCN(C)CC5)cc4)nc4ccccc34)cc(CN3CCN(C)CC3)c2O)CC1`: the “Log 1/EC50” value was 8.85.

On to `CN(C)CCCCNc1cc(-c2ccc(N3CCN(C)CC3)cc2)nc2ccccc12`, for which the “Log 1/EC50” value was 8.91.

Consider `Cc1ccc(-c2cc(Nc3cc(CN4CCN(C)CC4)c(O)c(CN4CCN(C)CC4)c3)c3ccccc3n2)cc1`, for which the “Log 1/EC50” value is 8.84.

As for `CN1CCN(c2ccc(-c3cc(NCCCCN4CCCC4)c4ccccc4n3)cc2)CC1`, the “Log 1/EC50” value amounted to 8.26.

On to `CN1CCN(c2ccc(-c3cc(NCCN4CCCC4)c4ccccc4n3)cc2)CC1`, for which the “Log 1/EC50” value amounted to 8.62.

Regarding `CN(C)CCCNc1cc(-c2ccc(F)cc2)nc2ccccc12`, the “Log 1/EC50” value was 7.86.

In the case of `OCCCCCNc1cc(-c2ccc(F)cc2)nc2ccccc12`, the “Log 1/EC50” value was 5.16.

In the case of `Cc1ccc(-c2cc(NCCCn3ccnc3)c3ccccc3n2)cc1`, the “Log 1/EC50” value amounted to 6.98.

`CN(C)CCCNc1cc(-c2ccc(CN3CCN(C)CC3)cc2)nc2ccccc12`: the “Log 1/EC50” value amounted to 8.04.

On to `CCN(CC)CCNc1cc(-c2ccc(C)cc2)nc2ccccc12`, for which the “Log 1/EC50” value amounted to 7.73.

As for `Cc1ccc(-c2cc(NCCCN3CCOCC3)c3ccccc3n2)cc1`, the “Log 1/EC50” value was determined as 7.57.

For `CN(C)CCNc1cc(-c2ccc(N3CCN(C)CC3)cc2)nc2ccccc12`, the “Log 1/EC50” value was determined as 9.12.

Regarding `CN1CCN(Cc2ccc(-c3cc(NCCN4CCCC4)c4ccccc4n3)cc2)CC1`, the “Log 1/EC50” value was found to be 8.49.

As to `CN(C)CCCCCNc1cc(-c2ccc(N3CCN(C)CC3)cc2)nc2ccccc12`, the “Log 1/EC50” value is listed as 8.84.

Take `CN1CCN(Cc2cc(Nc3cc(-c4ccc(F)cc4)nc4ccccc34)cc(CN3CCN(C)CC3)c2O)CC1`: the “Log 1/EC50” value is listed as 8.76.

As to `CCN1CCCC1CNc1cc(-c2cccc(C)c2)nc2ccccc12` (stereo unspecified), the “Log 1/EC50” value was 7.66.

As for `Cc1ccc(-c2cc(NCCCN3CCN(C)CC3)c3ccccc3n2)cc1`, the “Log 1/EC50” value is on record as 7.86.

Turning to `CN1CCN(Cc2cc(Nc3cc(-c4ccc(F)cc4)nc4ccccc34)ccc2O)CC1`, the “Log 1/EC50” value is recorded as 7.67.

Take `CN(C)CCCCNc1cc(-c2ccc(F)cc2)nc2ccccc12`: the “Log 1/EC50” value amounted to 7.76.
